{
  "source": "ChEMBL document CHEMBL5335784",
  "about": "“Discovery of a novel 1,3,4-oxadiazol-2-one-based NLRP3 inhibitor as a pharmacological agent to mitigate cardiac and metabolic complications in an experimental model of diet-induced metaflammation” (Eur J Med Chem, 2023)",
  "data": [
    {"assay": "Stability of the compound in PBS at 100 uM at pH 7.4 measured after 24 hrs by RP-HPLC analysis", "format": "physicochemical", "conditions": "buffer, pH 7.4, 24 h", "how_it_was_run": "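Compound added from 10 mM DMSO stock to 50 mM PBS pH 7.4 at 37 °C. Sampled at intervals over 48 h and analysed by RP-HPLC with UV detection at 226/254 nm against calibration standards.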", "values": [
      {"smiles": "O=C(O)Cn1nc(Cc2ccccc2Cl)oc1=O", "Stability": "Stable"}
    ]},
    {"assay": "Metabolic stability of the compound in human serum at 100 uM measured after 24 hrs by RP-HPLC analysis", "format": "ADME, cell-free", "conditions": "not given", "how_it_was_run": "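Human male AB serum at 37 °C with compound at 100 μM (from 10 mM DMSO stock), sampled over 24 h. Aliquots deproteinized with CH3CN/0.1% TFA, centrifuged, filtered and analysed by RP-HPLC (phenyl column, 226/254 nm) with calibration 1-100 μM. Pseudo-first-order t1/2 from exponential decay fit.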", "values": [
      {"smiles": "O=C(O)Cn1nc(Cc2ccccc2Cl)oc1=O", "Stability": "Stable"}
    ]},
    {"assay": "Cytotoxicity against human THP-1 cells assessed as reduction in cell viability measured after 72 hr by MTT assay", "format": "toxicity, cell-based", "conditions": "read-out: TC50", "how_it_was_run": "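Undifferentiated THP-1 cells exposed to 0.1–100 μM compound for 72 h. Viability read by MTT reduction at 570 nm. TC50 from concentration–response; three experiments.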", "units": {"CC50 at 72 h": "µM"}, "values": [
      {"smiles": "CCOC(=O)CN(Cc1ccccc1)c1nnc(NC(=O)c2ccccc2Cl)s1", "CC50 at 72 h": 91.6},
      {"smiles": "CCOC(=O)C1CCCN(c2nnc(NC(=O)c3ccccc3Cl)s2)C1", "note": "(centres undefined)", "CC50 at 72 h": 79.7},
      {"smiles": "COC(=O)c1ccc(-c2nc(Cc3cccc(C(F)(F)F)c3)no2)cc1", "CC50 at 72 h": "> 100"},
      {"smiles": "COc1ccc(Cn2nc(Cc3ccccc3Cl)oc2=O)cc1", "CC50 at 72 h": 64.8},
      {"smiles": "O=C(O)Cn1nc(Cc2ccccc2Cl)oc1=O", "CC50 at 72 h": 94.6},
      {"smiles": "O=C(O)c1ccc(-c2nc(Cc3cccc(C(F)(F)F)c3)no2)cc1", "CC50 at 72 h": 27.3},
      {"smiles": "COC(=O)c1ccc(-c2noc(Cc3cccc(C(F)(F)F)c3)n2)cc1", "CC50 at 72 h": 94.5},
      {"smiles": "CCOC(=O)CN(C)c1nnc(NC(=O)c2ccccc2Cl)s1", "CC50 at 72 h": 96.1},
      {"smiles": "CC(C)(C)OC(=O)Cn1nc(Cc2ccccc2Cl)oc1=O", "CC50 at 72 h": 98.9},
      {"smiles": "COC(=O)c1ccc(-c2noc(Cc3ccccc3Cl)n2)cc1", "CC50 at 72 h": "> 100"},
      {"smiles": "O=c1oc(Cc2ccccc2Cl)nn1Cc1nn[nH]n1", "CC50 at 72 h": "> 100"},
      {"smiles": "CCOC(=O)c1ccc(Cn2nc(Cc3ccccc3Cl)oc2=O)cc1", "CC50 at 72 h": "> 100"},
      {"smiles": "CC(C)c1cc(Cl)cc(C(C)C)c1NC(=O)NS(=O)(=O)c1cc(C(C)(C)O)co1", "CC50 at 72 h": 92.5}
    ]},
    {"assay": "Metabolic stability of the compound in human THP-1 cells at 100 uM measured after 24 hrs by RP-HPLC analysis", "format": "ADME, cell-based", "conditions": "thp-1, 24 h", "how_it_was_run": "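Lysate from PMA-differentiated THP-1 cells (RIPA buffer) at 37 °C with compound at 100 μM, added from 10 mM DMSO stock. Aliquots deproteinized with CH3CN/0.1% TFA, centrifuged, filtered and quantified by RP-HPLC at 226/254 nm against external standards. Pseudo-first-order t1/2 from exponential decay fit; three independent experiments.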", "values": [
      {"smiles": "O=C(O)Cn1nc(Cc2ccccc2Cl)oc1=O", "Stability": "Stable"}
    ]},
    {"assay": "n-Octanol/water distribution coefficient, log D of the compound at pH 7.4 measured after 4 hrs by shake flask method", "format": "physicochemical", "conditions": "not given", "how_it_was_run": "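Shake-flask at room temperature between n-octanol and 50 mM phosphate buffer pH 7.4, ionic strength 0.15 M KCl. Phases were pre-saturated by 4 h shaking. Compound at about 0.1 mg/ml in buffer, shaken about 20 min with n-octanol, then centrifuged at 10000 rpm for 10 min.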", "values": [
      {"smiles": "O=C(O)Cn1nc(Cc2ccccc2Cl)oc1=O", "logD at 4 h": -1.66},
      {"smiles": "CC(C)(C)OC(=O)Cn1nc(Cc2ccccc2Cl)oc1=O", "logD at 4 h": 3.1},
      {"smiles": "O=c1oc(Cc2ccccc2Cl)nn1Cc1nn[nH]n1", "logD at 4 h": -1.09}
    ]}
  ]
}
